Most compounds without a hit are left out; they make up all but 2.6% or so of the library.
CHT block = inhibitors of human choline transporter CHT; High affinity choline transporter 1 (Homo sapiens), Q9GZV3; CHT-expressing cells, membrane potential dye, choline response; hits give low values; B-score at 10 µM; actives 0.86% (n = 310,000);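 active = B-score over 3 SD under the library average, and starting fluorescence ratio not unusually high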;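 note: choline stimulus applied at its EC90 after an EC20 pre-addition; B-score computed on integrated fluorescence ratio after choline addition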
CHT PAM = CHT positive allosteric modulators, primary screen, cell-based, membrane potential dye, choline EC20 | CHT-expressing cells; hits give high values; LV-AA mutant CHT in HEK293 cells | B-score at 10 µM | actives 0.49% (n = 310,000);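 active = initial fluorescence not abnormally high and integrated response B-score, plate-corrected, over 3 SD above library mean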
Cl transport mod = KCC2 cotransporter modulators, thallium flux, primary screen, cell-based, HEK293 KCC2, FluoZin-2 fluorescence, MLSMR. Solute carrier family 12 member 5 (Homo sapiens), Q9H2X9. KCC2 cells, thallium flux FluoZin-2 fluorescence. B-score of Tl+ flux slope (higher = more flux/activation; lower = inhibition) at 10 µM. actives 2.2% (n = 190,000). AID 1456, 2008;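 active = thallium flux slope and its plate-corrected score both differing from the plate sample mean at a set confidence after two filtering rounds, in either direction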;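 note: slope of fluorescence scaled to starting intensity during 10 to 20 s after thallium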
Rad51 HR inh = human RAD51 strand exchange inhibitors, primary screen, biochemical, fluorescence. inhibition, % at 10 µM. hRad51 DNA strand exchange, fluorescence dequenching. AID 1385, 2008. actives 0.085% (n = 200,000);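 active = inhibition above 40% at the single screening dose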;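 note: 0% = DMSO control wells and 100% = blanks with heterologous ssDNA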
Target sequence (Q06609 whole entry, looked up): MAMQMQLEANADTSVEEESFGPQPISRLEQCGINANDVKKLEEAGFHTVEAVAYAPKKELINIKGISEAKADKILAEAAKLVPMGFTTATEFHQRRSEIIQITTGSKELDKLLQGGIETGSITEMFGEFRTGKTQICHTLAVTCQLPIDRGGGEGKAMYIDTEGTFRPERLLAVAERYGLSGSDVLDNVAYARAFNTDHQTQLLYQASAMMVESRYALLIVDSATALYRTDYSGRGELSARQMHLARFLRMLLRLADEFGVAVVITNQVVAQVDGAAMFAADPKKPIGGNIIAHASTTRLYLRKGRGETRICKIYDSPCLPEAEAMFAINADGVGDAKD
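System: hRad51 filaments on single-stranded DNA; reagent: Fluorescein- and BHQ1-tagged 47-mer duplex; compound dosing: one concentration, 10 µM final; timing: filaments 15 min 37 °C, then compound 30 min; measured by: fluorescein emission 520 nm, excitation 485 nm; benchmarks: per-plate controls and blanks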
KCC2 sec1 = KCC2 modulators in sodium-free buffer, confirmation, cell-based, HEK293 KCC2, thallium flux, secondary assay. shares compounds with Cl transport mod. FluoZin2 fluorescence; hits give high values. normalised thallium flux (F/F0 slope) at 10 µM. actives 15% (n = 3,700);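 active = thallium flux slope above the same plate's solvent-only control mean plus 3 SD; inconclusive = the two replicate wells disagree; inactive = no significant difference from solvent-only control wells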
KCC2 bumet counter = thallium flux persisting under bumetanide in KCC2 cells, confirmation, counter-screen for KCC2 modulator project, cell-based, HEK293 KCC2, FluoZin2, secondary assay 3; shares compounds with Cl transport mod; HEK293-KCC2 + bumetanide/ouabain; hits give high values; normalized thallium flux at 10 µM; actives 49% (n = 3,700);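 active = thallium entry rate above the same plate's blocked-transporter control wells by more than 3 SD; inconclusive = the two repeat wells disagree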;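 note: raw slope of fluorescence over initial fluorescence between 10 and 20 s after thallium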
KCC2 sec2 = KCC2 modulators without ouabain present, confirmation, cell-based, HEK293 KCC2, thallium flux, FluoZin2, secondary assay 2. thallium flux FluoZin2 fluorescence; actives lie on both sides; F/F0 rise rate, 10–20 s post-thallium. shares compounds with Cl transport mod. actives 23% (n = 3,700). normalized thallium flux at 10 µM;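 active = thallium flux slope more than 3 SD above or below the plate's solvent-only control mean, mostly below; inconclusive = the two repeat wells disagreed; inactive = no significant shift from solvent-only controls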;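 note: raw slope with 0.1% DMSO as baseline and bumetanide as block control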
HEK counter1 = thallium flux modulation in parental HEK cells, confirmation, counter-screen for KCC2 modulator project, cell-based, counterscreen 1; shares compounds with Cl transport mod; HEK293 parental cells, thallium flux FluoZin2, ouabain; baseline-ratio fluorescence slope, 10–20 s after thallium; thallium flux rate (normalised fluorescence) at 10 µM; actives 46% (n = 3,700); AID 1716, 2009;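 active = thallium flux rate significantly above the same plate's solvent-only control wells, beyond their mean plus 3 SD; inconclusive = the two replicate wells gave conflicting results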
KCC2 retest ouab = KCC2 inhibitors and activators, ouabain retest, confirmation, HEK-KCC2 cells | actives 48% (n = 3,700) | shares compounds with Cl transport mod | HEK293-KCC2, thallium flux FluoZin2 fluorescence; bidirectional: low = inhibitor, high = activator | raw Tl+ flux slope (below DMSO = inhibition, above = activation) at 10 µM;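 active = thallium flux slope beyond 3 SD from same-plate DMSO control mean in most replicates, usually higher, sometimes lower; inconclusive = repeat tests gave conflicting results; inactive = no significant difference from controls in most replicates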;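 note: slope of initial-normalized fluorescence between seconds 10 and 20 after thallium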
HEK293 Tl flux2 = native HEK Tl+ uptake effects, second counter-screen – HEK cells, counterscreen 2, counter-screen for KCC2 modulator project, confirmation | HEK293 parental, thallium flux FluoZin-2 fluorescence slope | actives 33% (n = 3,700) | shares compounds with Cl transport mod | thallium flux slope at 10 µM;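 active = thallium flux slope above the same plate's solvent-control mean plus 3 SD in both duplicate wells; inconclusive = duplicate wells that disagreed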;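 note: run without ouabain in cells lacking the KCC2 cotransporter; slope of fluorescence scaled to its starting value between 10 and 20 s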
An asterisk follows results filed as active; i = inactive; ? = inconclusive; · = no result given.

SMILES	CHT block	CHT PAM	Cl transport mod	Rad51 HR inh	KCC2 sec1	KCC2 bumet counter	KCC2 sec2	HEK counter1	KCC2 retest ouab	HEK293 Tl flux2
Cc1ccc(/C=C/c2ccc(=O)n(Cc3ccccc3Cl)n2)cc1	i	i	·	-2	·	·	·	·	·	·
CC(=O)N=c1sc2ccccc2n1C	i	i	0.058	2	·	·	·	·	·	·
CCOC(=O)N1CCN(C(=O)c2ccc3c(=O)n(Cc4ccc(Cl)cc4)c(=S)[nH]c3c2)CC1	i	i	·	·	0.0063	0.015*	0.032	0.013*	?	0.016*
O=C(CCCn1c(=O)oc2ccccc21)N1CCc2ccccc2C1	i	i	·	-5	0.0082	0.0061	0.032	0.007	0.018*	0.01
Cc1ccc(OCC(=O)NC(=S)Nc2ccc(Br)cn2)cc1	i	i	31*	·	0.013*	0.032*	0.032	0.058*	0.037*	0.022*
COc1ccc(CNn2c(-c3cccc(C)c3)nc3ccccc3c2=O)cc1OC	i	i	·	·	0.0094	0.006	0.03	0.0075	0.021	0.01
CCCc1cc(-c2n[nH]c(=S)n2-c2cccc(C)c2)cs1	i	i	106*	1	0.022*	0.2*	0.04	0.058*	0.062*	0.017*
CC(C)(C)NC(=O)Cn1nnc(-c2ccc(OCc3c(F)cccc3Cl)cc2)n1	i	i	·	·	·	·	·	·	·	·
CC/C(=N\Nc1ccnc2cc(Cl)ccc12)c1ccc(O)cc1	i	i	·	·	·	·	·	·	·	·
O=C(CCc1nc2ccccc2s1)N1CCN(S(=O)(=O)c2cccs2)CC1	i	i	-4.1*	0	0.007	0.0053	0.038	0.0041	0.018	0.011
Cc1ccccc1-c1nnc(SCC(=O)Nc2cccc(C)c2C)o1	i	i	-4.8*	-4	0.017	0.0042	0.028	0.0071	0.014	0.01
CCn1c(CNC(=O)COc2ccc(C(C)C)cc2)nnc1SCC(=O)Nc1cc(F)ccc1C	i	i	·	-4	0.0081	0.0064	0.035	?	0.017*	0.012
c1ccc(COc2ccc3nocc3c2)cc1	i	i	·	·	·	·	·	·	·	·
CC(=O)Nc1sc2c(c1C#N)CCCCC2	i	i	6.1*	11	0.0096	0.0073	0.03	0.0076	0.066	?
C=CCNC(=S)Nc1sc2c(c1C#N)CCCC2	i	i	13*	-37	0.0065	0.021*	0.03	0.018*	0.027*	0.012*
O=C(Nc1ccncc1)c1cc2ccccc2cc1O	i	i	·	·	·	·	·	·	·	·
CC1=C(/C=C/C(C)=N\NC(=O)c2ccncc2)C(C)(C)CCC1	i	i	15*	2	0.005	0.032*	?	0.024*	0.033*	0.026*
CC(=O)Nc1nc2ccccc2n1CCOc1ccccc1	i	i	0.37	10	·	·	·	·	·	·
O=C(Nc1nc(COc2ccccc2)cs1)C1CCC1	i	i	-4.3*	-5	0.0093	0.0071	?	0.0068	0.013*	?
O=c1c(-c2nn[nH]n2)coc2ccc(Cl)cc12	i	i	-2.1	14	·	·	·	·	·	·
Oc1oc(-c2ccccc2)nc1/C=N/c1nccs1	i	i	14*	-3	0.016*	0.082*	0.032	0.017*	0.044*	0.012*
Oc1ccc(N2CCN(Cc3c(-c4ccccc4)nc4ccccn34)CC2)cc1	i	i	·	·	·	·	·	·	·	·
CCOc1ccc(N2C(=O)C3Sc4[nH]c(=O)sc4C(/C=C/c4ccccc4)C3C2=O)cc1 (stereo not drawn)	i	i	-5.6*	-87	0.0067	?	0.019*	0.0083	0.015*	0.011
COc1cc(/C=N/N2C(=O)CSC2=S)cc(Br)c1O	·	·	-0.4	-59	·	·	·	·	·	·
CC1=NN(c2ccccc2)C(=O)/C1=C\C=C1/N(C)c2ccccc2C1(C)C	i	i	-2.5	-38	·	·	·	·	·	·
SMILES	CHT block	CHT PAM	Cl transport mod	Rad51 HR inh	KCC2 sec1	KCC2 bumet counter	KCC2 sec2	HEK counter1	KCC2 retest ouab	HEK293 Tl flux2
O=C1CN(C(=O)COC(=O)CCC(=O)c2ccc3c(c2)OCCO3)c2ccccc2N1	i	i	-4.4*	0	0.0073	0.005	0.024*	0.0078	0.017	0.01
CCC1CCCCN1S(=O)(=O)c1ccc(C(=O)Nc2nnc(C3CC3)o2)cc1 (stereo not drawn)	i	i	·	·	·	·	·	·	·	·
COc1ccc(Cl)cc1C(=O)NNC(=O)C1COc2ccccc2O1 (stereo not drawn)	i	i	39*	7	0.0099	0.054*	0.033	0.017*	0.043*	0.012*
O=C(CSc1nnc(Cc2ccccc2)o1)c1cc(F)ccc1F	i	i	-7.1*	4	0.0039*	0.0046	0.02*	?	0.012*	0.0099
CCCOc1ccccc1C1CC(=O)NC2=C1C(=O)CCC2 (stereo not drawn)	i	i	0.66	-4	·	·	·	·	·	·
O=C(Nc1nnc(-c2ccccc2)o1)C1CCCCC1	i	i	·	0	·	·	·	·	·	·
C/C(=N\NC(=O)C1CC1)c1cccs1	i	i	0.24	·	·	·	·	·	·	·
